Results: ChEMBL document CHEMBL1133013, “Structure-activity relationships and pharmacokinetic analysis for a series of potent, systemically available biphenylsulfonamide matrix metalloproteinase inhibitors” (J Med Chem, 2000)

Legend:
[1] = target: T1, Matrilysin (Homo sapiens, UniProt P09237); experiment: In vitro inhibition of matrix metalloprotease-7 (MMP-7)
T1 sequence (P09237 whole entry): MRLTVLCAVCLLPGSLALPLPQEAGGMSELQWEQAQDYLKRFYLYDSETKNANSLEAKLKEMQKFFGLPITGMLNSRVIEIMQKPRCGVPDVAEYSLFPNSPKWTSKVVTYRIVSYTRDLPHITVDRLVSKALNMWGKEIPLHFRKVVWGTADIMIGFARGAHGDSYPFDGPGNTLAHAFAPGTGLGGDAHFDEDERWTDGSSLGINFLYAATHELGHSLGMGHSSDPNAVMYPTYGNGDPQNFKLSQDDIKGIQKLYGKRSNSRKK

[2] = target: 72 kDa type IV collagenase (Homo sapiens, UniProt P08253); experiment: In vitro inhibition of matrix metalloprotease-2 (MMP-2)
Chain of 72 kDa type IV collagenase (P08253 whole entry): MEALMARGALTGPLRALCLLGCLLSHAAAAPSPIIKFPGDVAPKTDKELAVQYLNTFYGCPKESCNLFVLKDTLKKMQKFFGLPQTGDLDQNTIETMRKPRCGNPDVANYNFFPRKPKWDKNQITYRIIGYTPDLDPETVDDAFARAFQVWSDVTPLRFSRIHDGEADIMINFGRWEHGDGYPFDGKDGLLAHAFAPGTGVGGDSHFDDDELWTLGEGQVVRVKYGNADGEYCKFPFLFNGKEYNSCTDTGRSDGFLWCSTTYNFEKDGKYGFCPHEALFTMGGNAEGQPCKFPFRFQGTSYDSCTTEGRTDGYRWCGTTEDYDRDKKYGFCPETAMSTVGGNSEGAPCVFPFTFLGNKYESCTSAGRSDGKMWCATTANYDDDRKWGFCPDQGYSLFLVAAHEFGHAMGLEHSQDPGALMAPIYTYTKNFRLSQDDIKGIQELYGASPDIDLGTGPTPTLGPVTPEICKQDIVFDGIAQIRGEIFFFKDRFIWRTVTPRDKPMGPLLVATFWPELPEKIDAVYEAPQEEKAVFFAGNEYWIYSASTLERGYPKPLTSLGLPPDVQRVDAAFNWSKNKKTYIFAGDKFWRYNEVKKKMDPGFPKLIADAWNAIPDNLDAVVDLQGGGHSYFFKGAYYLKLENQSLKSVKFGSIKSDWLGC

[3] = target: Matrix metalloproteinase-9 (Homo sapiens, UniProt P14780); experiment: In vitro inhibition of matrix metalloprotease-9 (MMP-9)
Chain of Matrix metalloproteinase-9 (P14780 whole entry): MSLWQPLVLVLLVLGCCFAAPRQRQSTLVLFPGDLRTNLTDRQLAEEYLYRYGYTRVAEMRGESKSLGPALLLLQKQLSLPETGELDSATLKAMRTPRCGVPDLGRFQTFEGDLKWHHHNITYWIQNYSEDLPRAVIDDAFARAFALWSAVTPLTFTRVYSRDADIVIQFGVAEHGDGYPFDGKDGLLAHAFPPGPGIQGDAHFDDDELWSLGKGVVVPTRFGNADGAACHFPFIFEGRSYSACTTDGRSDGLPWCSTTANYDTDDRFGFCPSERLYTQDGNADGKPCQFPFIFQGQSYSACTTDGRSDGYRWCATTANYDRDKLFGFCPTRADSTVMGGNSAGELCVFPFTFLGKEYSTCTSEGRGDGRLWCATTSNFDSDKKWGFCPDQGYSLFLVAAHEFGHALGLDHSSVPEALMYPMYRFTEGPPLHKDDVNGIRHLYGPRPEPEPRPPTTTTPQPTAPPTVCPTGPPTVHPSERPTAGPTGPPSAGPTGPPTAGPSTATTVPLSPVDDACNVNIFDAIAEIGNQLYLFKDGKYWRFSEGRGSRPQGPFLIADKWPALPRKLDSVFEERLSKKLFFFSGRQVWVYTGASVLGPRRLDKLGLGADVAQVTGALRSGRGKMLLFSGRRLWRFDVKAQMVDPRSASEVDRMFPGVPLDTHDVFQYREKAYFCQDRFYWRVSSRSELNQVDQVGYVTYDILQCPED

[4] = target: T2, Interstitial collagenase (Homo sapiens, UniProt P03956); experiment: In vitro inhibition of human recombinant matrix metalloprotease-1 (MMP-1)
T2 sequence (P03956 whole entry): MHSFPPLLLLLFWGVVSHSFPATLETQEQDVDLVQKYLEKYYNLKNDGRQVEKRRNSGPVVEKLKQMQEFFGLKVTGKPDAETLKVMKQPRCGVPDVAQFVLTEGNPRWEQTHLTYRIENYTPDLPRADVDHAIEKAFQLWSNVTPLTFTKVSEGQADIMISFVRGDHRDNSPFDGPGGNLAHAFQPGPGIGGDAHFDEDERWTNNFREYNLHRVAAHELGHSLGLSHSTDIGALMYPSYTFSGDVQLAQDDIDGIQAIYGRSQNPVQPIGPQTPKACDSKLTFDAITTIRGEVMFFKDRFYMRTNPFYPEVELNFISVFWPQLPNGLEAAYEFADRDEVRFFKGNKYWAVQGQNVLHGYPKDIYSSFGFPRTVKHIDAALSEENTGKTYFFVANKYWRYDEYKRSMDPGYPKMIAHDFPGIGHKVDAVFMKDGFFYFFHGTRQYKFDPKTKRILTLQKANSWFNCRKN

[5] = target: Stromelysin-1 (Homo sapiens, UniProt P08254); experiment: In vitro inhibition of recombinant human matrix metalloprotease-3 (MMP-3)
Chain of Stromelysin-1 (P08254 whole entry): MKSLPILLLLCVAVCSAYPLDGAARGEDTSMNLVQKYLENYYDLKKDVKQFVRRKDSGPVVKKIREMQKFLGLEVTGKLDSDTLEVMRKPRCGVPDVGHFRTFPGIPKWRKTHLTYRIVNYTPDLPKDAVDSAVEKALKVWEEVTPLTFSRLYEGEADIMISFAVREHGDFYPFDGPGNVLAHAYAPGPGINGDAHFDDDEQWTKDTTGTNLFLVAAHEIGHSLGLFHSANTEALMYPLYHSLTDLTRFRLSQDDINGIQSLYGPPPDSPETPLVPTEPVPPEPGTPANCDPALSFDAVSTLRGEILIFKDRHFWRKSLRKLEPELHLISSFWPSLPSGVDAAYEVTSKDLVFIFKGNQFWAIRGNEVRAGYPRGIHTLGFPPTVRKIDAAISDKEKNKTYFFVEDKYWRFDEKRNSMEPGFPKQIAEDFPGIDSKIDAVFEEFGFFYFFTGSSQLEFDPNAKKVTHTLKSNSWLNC

[6] = target: Collagenase 3 (Homo sapiens, UniProt P45452)
[7] = Half life (t1/2) in rats following a single 5 mg/kg oral cassette gavage dose; assay type: ADME, organism-based; parameters: dose 5 mg/kg, route oral; conditions: rat, in vivo
In short: (§1)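 Cassette of 5–7 compounds given together as one oral gavage, 5 mg/kg per compound, methyl cellulose suspension, 3 fasted male Wistar rats (80-90 days old). Heparinized plasma taken by jugular cannula predose to 48 h. LC-MS/MS with LLOQ 10 ng/mL. Noncompartmental analysis of individual rats: Cmax/tmax as observed, t1/2 = 0.693/λz, trapezoidal AUC(0-tldc) extrapolated to infinity.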

[8] = Cmax in rat plasma after single 5 mg/kg oral cassette gavage dose; assay type: ADME, organism-based; parameters: dose 5 mg/kg, route oral; in short: as §1
[9] = Time to maximal concentration (tmax) in rats following a single 5 mg/kg oral cassette gavage dose; assay type: ADME, organism-based; parameters: dose 5 mg/kg, route oral; conditions: rat, in vivo; in short: as §1
[10] = Concentration in rat plasma 24 hours after single 5 mg/kg oral cassette gavage dose; assay type: ADME, organism-based; parameters: dose 5 mg/kg, route oral; conditions: read-out: C24
[11] = Pharmacokinetic parameters in rats following a single 5 mg/kg oral cassette gavage dose; assay type: ADME, organism-based; parameters: dose 5 mg/kg, route oral; conditions: rat, in vivo, read-out: AUC 0-infinity; in short: as §1
[12] = AUC in rats following a single 5 mg/kg oral cassette gavage dose; assay type: ADME, organism-based; parameters: dose 5 mg/kg, route oral; conditions: rat, plasma, read-out: AUC 0-tldc; in short: as §1

SMILES	IC50 [1] [µM]	IC50 [2] [nM]	IC50 [3] [µM]	IC50 [4] [µM]	IC50 [5] [nM]	IC50 [6] [nM]	half-life [7] [min]	Cmax [8] [ng/mL]	Tmax [9] [h]	concentration at 24 h [10] [ng/mL]	AUC [11] [µg·h/mL]	AUC [12] [µg·h/mL]
O=C(NCCCC[C@H](NS(=O)(=O)c1ccc(-c2ccc(Br)cc2)cc1)C(=O)O)OCc1ccccc1	15	31	10	40	28	13						
O=C(O)C(CCSCc1ccccc1)NS(=O)(=O)c1ccc(-c2ccc(Br)cc2)cc1 (stereo not given)	36	7	10	56	22	36	750	11600	1.33	1530	132	119
CC(C)[C@H](NS(=O)(=O)c1ccc(-c2ccc(Cl)cc2)cc1)C(=O)O	7.5	11	16	6.5	9	48	2050	8860	0.5	4020	427	170
O=C(CCc1ccccc1)NCCC[C@H](NS(=O)(=O)c1ccc(-c2ccc(Br)cc2)cc1)C(=O)O	6.8	8	7.7	41	21	7						
CC(C)[C@H](NS(=O)(=O)c1ccc(-c2ccc(F)cc2)cc1)C(=O)O	4.8	39	64	4.2	10	43	2730	18700	2.75	11300	1020	670
CC(C)[C@H](NS(=O)(=O)c1ccc(-c2ccc(C#N)cc2)cc1)C(=O)NO	16		100	29	135							
CC(C)[C@H](NS(=O)(=O)c1ccc(-c2ccc(N)cc2)cc1)C(=O)O	31		20		36	105						
CC(C)[C@@H](NS(=O)(=O)c1ccc(-c2ccc(Br)cc2)cc1)C(=O)O	11		1.5				2500	25600	4.5	16300	1380	924
O=C(CCc1ccccc1)NCCCC[C@H](NS(=O)(=O)c1ccc(-c2ccc(Br)cc2)cc1)C(=O)O	8.6		4.8	15	10							
Cc1ccc(-c2ccc(S(=O)(=O)N[C@H](C(=O)O)C(C)C)cc2)cc1	4.5	2	3.9	2.2	3	11	24.2	3070	0.5	< 10	2.37	2.25
CC(C)[C@H](NS(=O)(=O)c1ccc(-c2ccccc2)cc1)C(=O)O	71	40	26	5.4	38	62	201	5180	0.5	39	3.6	12.1
CC(C)[C@H](NS(=O)(=O)c1ccc(-c2ccc(Br)cc2)cc1)C(=O)O	7.2		7.9				2620	42400	2	22700	2820	1400
CC(C)[C@H](NS(=O)(=O)c1ccc(-c2cccc(Br)c2)cc1)C(=O)O		535			290	710						
C[C@H](NS(=O)(=O)c1ccc(-c2ccc(Br)cc2)cc1)C(=O)O	11	12	9.5		12	10	1510	17200	10.5	12900	818	584
O=C(O)[C@H](Cc1ccccc1)NS(=O)(=O)c1ccc(-c2ccc(Br)cc2)cc1	100	19	27		20	21	1780	10300	2.67	6280	465	310
CC(C)[C@@H](NS(=O)(=O)c1ccc(Oc2ccccc2)cc1)C(=O)NO	0.18	1	0.003		4	2	467	310	0.33		3.17	2.17
CC(C)[C@@H](NS(=O)(=O)c1ccc(-c2ccc(C#N)cc2)cc1)C(=O)NO	0.24		0.027	0.17	5		47.4	180	1		0.33	0.23
CC(C)[C@H](NS(=O)(=O)c1ccc(-c2ccc(Br)cc2)cc1)C(=O)NO	78	450	84	24	810	650						
CC(C)C[C@H](NS(=O)(=O)c1ccc(-c2ccc(Br)cc2)cc1)C(=O)O	3.1	9	4.9	7	7	5	2510	30700	2.33	12400	1210	578
COc1ccc(-c2ccc(S(=O)(=O)N[C@H](C(=O)O)C(C)C)cc2)cc1	7.2	3	2.2	1.5		6	21.4	4260	0.5	< 10	2.98	2.79
CC(C)[C@H](NS(=O)(=O)c1ccc(-c2ccc([N+](=O)[O-])cc2)cc1)C(=O)O	5.6		38	12	15	102	1170	23400	0.667	8360	586	402
O=C(O)CNS(=O)(=O)c1ccc(-c2ccc(Br)cc2)cc1	77	4	6.7	50	10	26	936	9960	8	5670	316	276
CC(C)[C@H](NS(=O)(=O)c1ccc(-c2ccc(C=O)cc2)cc1)C(=O)O	4.5	12	17	3.2	8	16						
O=C(O)C(CCS(=O)(=O)Cc1ccccc1)NS(=O)(=O)c1ccc(-c2ccc(Br)cc2)cc1 (stereo not given)	15	2	2.3	27	7	12	233	451	1.67		2.73	2.48
CC(C)[C@H](NS(=O)(=O)c1ccc(-c2ccc(C(F)(F)F)cc2)cc1)C(=O)O	7.9		20	4.2	9	23	2270	18600	2.25	11700	1110	685
CC(C)[C@H](NS(=O)(=O)c1ccc(-c2cccc(F)c2)cc1)C(=O)O	22	49	65	8.6	17	150						
